Data: ChEMBL document CHEMBL1649525, “Population pharmacokinetic analysis of colistin methanesulfonate and colistin after intravenous administration in critically ill patients with infections caused by gram-negative bacteria” (Antimicrob Agents Chemother, 2009)

How the values were obtained:
[1] = tested on: Pseudomonas aeruginosa; experiment: Antimicrobial activity against Pseudomonas aeruginosa by CLSI method; assay type: functional
[2] = tested on: Pseudomonas aeruginosa; experiment: Antimicrobial activity against Pseudomonas aeruginosa by EUCAST method; assay type: functional
[3] = tested on: Acinetobacter baumannii; experiment: Antimicrobial activity against Acinetobacter baumannii by CLSI method; assay type: functional
[4] = tested on: Acinetobacter baumannii; experiment: Antimicrobial activity against Acinetobacter baumannii by EUCAST method; assay type: functional
[5] = Clearance in patient with gram-negative bacterial infection at […], iv; assay type: ADME, organism-based; parameters: route intravenous; conditions: human, in vivo
In short: (§1)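 Critically ill ICU patients (n=18) received CMS 3 MU (240 mg) in 100 ml saline as a 15-min IV infusion every 8 h, reduced to 160 mg q8h if creatinine clearance was <50 ml/min. Venous plasma was taken predose and 15–465 min after the first and fourth infusions, then chilled and stored at −70°C. Colistin was measured by LC-MS/MS, and CMS after acid hydrolysis. Parameters came from NONMEM population modelling.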

[6] = Volume of distribution of central compartment in patient with gram-negative bacterial infection at […], iv; assay type: ADME, organism-based; parameters: route intravenous; conditions: human, in vivo; in short: as §1
[7] = tested on: Homo sapiens; experiment: Intercompartmental clearance in patient with gram-negative bacterial infection at […], iv; assay type: ADME, organism-based; parameters: route intravenous; conditions: in vivo; in short: as §1
[8] = (§2) Half life in central compartment of patient with gram-negative bacterial infection at […], iv; assay type: ADME, organism-based; parameters: route intravenous; conditions: human, in vivo; in short: as §1
[9] = (§3) Half life in peripheral compartment of patient with gram-negative bacterial infection at […], iv; assay type: ADME, organism-based; parameters: route intravenous; conditions: human, in vivo; in short: as §1
[10] = Cmax in patient with gram-negative bacterial infection at […], iv after 15 mins; assay type: ADME, organism-based; parameters: route intravenous; conditions: human, in vivo; in short: as §1
[11] = Drug concentration at steady state in patient with gram-negative bacterial infection at […], iv after 7 hrs; assay type: ADME, organism-based; parameters: route intravenous; conditions: human, in vivo, read-out: Css; in short: as §1
[12] = tested on: Homo sapiens; experiment: Clearance of formed compound in patient with gram-negative bacterial infection at […], iv; assay type: ADME, organism-based; parameters: route intravenous; conditions: in vivo; in short: as §1
[13] = tested on: Homo sapiens; experiment: Volume of distribution of formed compound in patient with gram-negative bacterial infection at […], iv; assay type: ADME, organism-based; parameters: route intravenous; conditions: in vivo; in short: as §1
[14] = tested on: Homo sapiens; experiment: as §2; assay type: ADME, organism-based; parameters: route intravenous; conditions: in vivo; in short: as §1
[15] = tested on: Homo sapiens; experiment: as §3; assay type: ADME, organism-based; parameters: route intravenous; conditions: in vivo; in short: as §1
[16] = tested on: Homo sapiens; experiment: Half life in patient with gram-negative bacterial infection at […], iv; assay type: ADME, organism-based; parameters: route intravenous; conditions: in vivo; in short: as §1

Compound	MIC [1] [µg/mL]	MIC [2] [µg/mL]	MIC [3] [µg/mL]	MIC [4] [µg/mL]	clearance [5] [mL/min]	Vd [6] [L]	CL [7] [L/h]	half-life [8] [min]	half-life [9] [h]	Cmax [10] [ng/mL]	concentration at 7 h [11] [ng/mL]	CL [12] [L/h]	Vd [13] [L]	t1/2 [14] [h]	t1/2 [15] [h]	t1/2 [16] [h]
CCC(C)CCCCC(=O)N[C@@H](CCNCS(=O)(=O)O)C(=O)N[C@H](C(=O)N[C@@H](CCNCS(=O)(=O)O)C(=O)N[C@H]1CCNC(=O)[C@H]([C@@H](C)O)NC(=O)[C@H](CCNCS(=O)(=O)O)NC(=O)[C@H](CCNCS(=O)(=O)O)NC(=O)[C@H](CC(C)C)NC(=O)[C@@H](CC(C)C)NC(=O)[C@H](CCNCS(=O)(=O)O)NC1=O)[C@@H](C)O.CS(=O)(=O)O (stereo partly specified) [COLISTIN METHYLSULPHATE]	≤ 2	≤ 2	≤ 2	≤ 2	228	13.5	133	2.76	2.3	2930	2300	–	–	–	–	–
COLISTIN	–	–	–	–	–	–	–	–	–	–	–	9.09	189	14.4	14.4	7.1
